Measurements: ChEMBL document CHEMBL4689842, “EUbOPEN Chemogenomics Library wave 1” (2021)

System: Fibroblast
Assay: Multiplex assay against human fibroblast
Assay type: toxicity, cell-based
In short: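 Hoechst33342, BioTracker Green Microtubule Cytoskeleton Dye, MitoTracker Red and Annexin V Alexa Fluor 680 were added to live cells at seeding, and imaging on a CQ1 microscope at 37°C and 5% CO2 followed compound addition. Gating by CellPathfinder machine learning separated cells into Hoechst high-intensity objects or normal cells, then normal cells into healthy, pyknosed or fragmented nuclei, then pyknosed cells into mitotic or apoptotic. Per cents of healthy-nucleus cells are reported for the tubulin, mitochondrial-mass and membrane-permeability phenotypes.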

[1] = 12 h, 1 µM, compound concentration 1 uM, replicate 1
[2] = 12 h, 1 µM, compound concentration 1 uM, replicate 2
[3] = 12 h, 10 µM, compound concentration 10 uM, replicate 1
[4] = 12 h, 10 µM, compound concentration 10 uM, replicate 2
[5] = 24 h, 1 µM, compound concentration 1 uM, replicate 1
[6] = 24 h, 1 µM, compound concentration 1 uM, replicate 2
[7] = 24 h, 10 µM, compound concentration 10 uM, replicate 1
[8] = 24 h, 10 µM, compound concentration 10 uM, replicate 2
[9] = 48 h, 1 µM, compound concentration 1 uM, replicate 1
[10] = 48 h, 1 µM, compound concentration 1 uM, replicate 2
[11] = 48 h, 10 µM, compound concentration 10 uM, replicate 1
[12] = 48 h, 10 µM, compound concentration 10 uM, replicate 2

CC[C@H](Nc1ncnc2[nH]cnc12)c1nc2cccc(F)c2c(=O)n1-c1ccccc1 [IDELALISIB]
Population Apoptotic (%) [1]: 91% | Population Fragmented Nuclei (%) [1]: 26% | Population Healthy Nuclei (%) [1]: 56% | Population Hoechst High Intensity Objects (%) [1]: 11% | Population Membrane Permeable-Phenotype (%) [1]: 12% | Population Mitochondria Different-Phenotype (%) [1]: 1% | Population Mitotic Cells (%) [1]: 8% | Population Normal (%) [1]: 88% | Population Pyknosed Nuclei (%) [1]: 17% | Population Tubulin-Different-Phenotype (%) [1]: 20% | Total Cell Count [1]: 222 | Population Apoptotic (%) [2]: 50% | Population Fragmented Nuclei (%) [2]: 56% | Population Healthy Nuclei (%) [2]: 34% | Population Hoechst High Intensity Objects (%) [2]: 30% | Population Membrane Permeable-Phenotype (%) [2]: 6% | Population Mitochondria Different-Phenotype (%) [2]: 26% | Population Mitotic Cells (%) [2]: 50% | Population Normal (%) [2]: 69% | Population Pyknosed Nuclei (%) [2]: 9% | Population Tubulin-Different-Phenotype (%) [2]: 53% | Total Cell Count [2]: 63 | Population Apoptotic (%) [3]: 58% | Population Fragmented Nuclei (%) [3]: 26% | Population Healthy Nuclei (%) [3]: 59% | Population Hoechst High Intensity Objects (%) [3]: 10% | Population Membrane Permeable-Phenotype (%) [3]: 14% | Population Mitochondria Different-Phenotype (%) [3]: 0% | Population Mitotic Cells (%) [3]: 41% | Population Normal (%) [3]: 89% | Population Pyknosed Nuclei (%) [3]: 13% | Population Tubulin-Different-Phenotype (%) [3]: 4% | Total Cell Count [3]: 199 | Population Apoptotic (%) [4]: 50% | Population Fragmented Nuclei (%) [4]: 58% | Population Healthy Nuclei (%) [4]: 33% | Population Hoechst High Intensity Objects (%) [4]: 34% | Population Membrane Permeable-Phenotype (%) [4]: 18% | Population Mitochondria Different-Phenotype (%) [4]: 31% | Population Mitotic Cells (%) [4]: 50% | Population Normal (%) [4]: 65% | Population Pyknosed Nuclei (%) [4]: 8% | Population Tubulin-Different-Phenotype (%) [4]: 25% | Total Cell Count [4]: 73 | Population Apoptotic (%) [5]: 59% | Population Fragmented Nuclei (%) [5]: 27% | Population Healthy Nuclei (%) [5]: 54% | Population Hoechst High Intensity Objects (%) [5]: 12% | Population Mitochondria Different-Phenotype (%) [5]: 5% | Population Mitotic Cells (%) [5]: 40% | Population Normal (%) [5]: 87% | Population Pyknosed Nuclei (%) [5]: 17% | Population Tubulin-Different-Phenotype (%) [5]: 15% | Total Cell Count [5]: 211 | Population Apoptotic (%) [6]: 40% | Population Fragmented Nuclei (%) [6]: 56% | Population Healthy Nuclei (%) [6]: 30% | Population Hoechst High Intensity Objects (%) [6]: 35% | Population Membrane Permeable-Phenotype (%) [6]: 0% | Population Mitochondria Different-Phenotype (%) [6]: 25% | Population Mitotic Cells (%) [6]: 60% | Population Normal (%) [6]: 65% | Population Pyknosed Nuclei (%) [6]: 12% | Population Tubulin-Different-Phenotype (%) [6]: 33% | Total Cell Count [6]: 60 | Population Apoptotic (%) [7]: 73% | Population Fragmented Nuclei (%) [7]: 22% | Population Healthy Nuclei (%) [7]: 59% | Population Hoechst High Intensity Objects (%) [7]: 13% | Population Membrane Permeable-Phenotype (%) [7]: 7% | Population Mitochondria Different-Phenotype (%) [7]: 0% | Population Mitotic Cells (%) [7]: 26% | Population Normal (%) [7]: 86% | Population Pyknosed Nuclei (%) [7]: 17% | Population Tubulin-Different-Phenotype (%) [7]: 1% | Total Cell Count [7]: 221 | Population Apoptotic (%) [8]: 0% | Population Fragmented Nuclei (%) [8]: 70% | Population Healthy Nuclei (%) [8]: 25% | Population Hoechst High Intensity Objects (%) [8]: 22% | Population Membrane Permeable-Phenotype (%) [8]: 26% | Population Mitochondria Different-Phenotype (%) [8]: 6% | Population Mitotic Cells (%) [8]: 100% | Population Normal (%) [8]: 77% | Population Pyknosed Nuclei (%) [8]: 5% | Population Tubulin-Different-Phenotype (%) [8]: 33% | Total Cell Count [8]: 77

N#CCNC(=O)c1ccc(-c2ccnc(Nc3ccc(N4CCOCC4)cc3)n2)cc1 [MOMELOTINIB]
Population Apoptotic (%) [1]: 64% | Population Fragmented Nuclei (%) [1]: 26% | Population Healthy Nuclei (%) [1]: 40% | Population Hoechst High Intensity Objects (%) [1]: 11% | Population Membrane Permeable-Phenotype (%) [1]: 30% | Population Mitochondria Different-Phenotype (%) [1]: 4% | Population Mitotic Cells (%) [1]: 35% | Population Normal (%) [1]: 88% | Population Pyknosed Nuclei (%) [1]: 33% | Population Tubulin-Different-Phenotype (%) [1]: 21% | Total Cell Count [1]: 117 | Population Apoptotic (%) [2]: 60% | Population Fragmented Nuclei (%) [2]: 1% | Population Healthy Nuclei (%) [2]: 88% | Population Hoechst High Intensity Objects (%) [2]: 8% | Population Membrane Permeable-Phenotype (%) [2]: 2% | Population Mitochondria Different-Phenotype (%) [2]: 13% | Population Mitotic Cells (%) [2]: 40% | Population Normal (%) [2]: 91% | Population Pyknosed Nuclei (%) [2]: 9% | Population Tubulin-Different-Phenotype (%) [2]: 11% | Total Cell Count [2]: 3119 | Population Apoptotic (%) [3]: 63% | Population Fragmented Nuclei (%) [3]: 40% | Population Healthy Nuclei (%) [3]: 28% | Population Hoechst High Intensity Objects (%) [3]: 13% | Population Membrane Permeable-Phenotype (%) [3]: 16% | Population Mitochondria Different-Phenotype (%) [3]: 10% | Population Mitotic Cells (%) [3]: 36% | Population Normal (%) [3]: 86% | Population Pyknosed Nuclei (%) [3]: 31% | Population Tubulin-Different-Phenotype (%) [3]: 45% | Total Cell Count [3]: 153 | Population Apoptotic (%) [4]: 13% | Population Fragmented Nuclei (%) [4]: 27% | Population Healthy Nuclei (%) [4]: 47% | Population Hoechst High Intensity Objects (%) [4]: 10% | Population Membrane Permeable-Phenotype (%) [4]: 0% | Population Mitochondria Different-Phenotype (%) [4]: 6% | Population Mitotic Cells (%) [4]: 86% | Population Normal (%) [4]: 89% | Population Pyknosed Nuclei (%) [4]: 24% | Population Tubulin-Different-Phenotype (%) [4]: 6% | Total Cell Count [4]: 56 | Population Apoptotic (%) [5]: 56% | Population Fragmented Nuclei (%) [5]: 26% | Population Healthy Nuclei (%) [5]: 52% | Population Hoechst High Intensity Objects (%) [5]: 11% | Population Membrane Permeable-Phenotype (%) [5]: 27% | Population Mitochondria Different-Phenotype (%) [5]: 0% | Population Mitotic Cells (%) [5]: 43% | Population Normal (%) [5]: 88% | Population Pyknosed Nuclei (%) [5]: 20% | Population Tubulin-Different-Phenotype (%) [5]: 18% | Total Cell Count [5]: 127 | Population Apoptotic (%) [6]: 66% | Population Fragmented Nuclei (%) [6]: 7% | Population Healthy Nuclei (%) [6]: 86% | Population Hoechst High Intensity Objects (%) [6]: 10% | Population Membrane Permeable-Phenotype (%) [6]: 6% | Population Mitochondria Different-Phenotype (%) [6]: 15% | Population Mitotic Cells (%) [6]: 33% | Population Normal (%) [6]: 89% | Population Pyknosed Nuclei (%) [6]: 5% | Population Tubulin-Different-Phenotype (%) [6]: 8% | Total Cell Count [6]: 3108 | Population Apoptotic (%) [7]: 48% | Population Fragmented Nuclei (%) [7]: 39% | Population Healthy Nuclei (%) [7]: 37% | Population Hoechst High Intensity Objects (%) [7]: 14% | Population Membrane Permeable-Phenotype (%) [7]: 29% | Population Mitochondria Different-Phenotype (%) [7]: 12% | Population Mitotic Cells (%) [7]: 51% | Population Normal (%) [7]: 85% | Population Pyknosed Nuclei (%) [7]: 23% | Population Tubulin-Different-Phenotype (%) [7]: 46% | Total Cell Count [7]: 147 | Population Apoptotic (%) [8]: 45% | Population Fragmented Nuclei (%) [8]: 31% | Population Healthy Nuclei (%) [8]: 52% | Population Hoechst High Intensity Objects (%) [8]: 5% | Population Membrane Permeable-Phenotype (%) [8]: 28% | Population Mitochondria Different-Phenotype (%) [8]: 34% | Population Mitotic Cells (%) [8]: 54% | Population Normal (%) [8]: 94% | Population Pyknosed Nuclei (%) [8]: 16% | Population Tubulin-Different-Phenotype (%) [8]: 14% | Total Cell Count [8]: 59 | Population Apoptotic (%) [9]: 44% | Population Fragmented Nuclei (%) [9]: 34% | Population Healthy Nuclei (%) [9]: 57% | Population Hoechst High Intensity Objects (%) [9]: 16% | Population Membrane Permeable-Phenotype (%) [9]: 16% | Population Mitochondria Different-Phenotype (%) [9]: 1% | Population Mitotic Cells (%) [9]: 55% | Population Normal (%) [9]: 83% | Population Pyknosed Nuclei (%) [9]: 8% | Population Tubulin-Different-Phenotype (%) [9]: 17% | Total Cell Count [9]: 129 | Population Apoptotic (%) [10]: 80% | Population Fragmented Nuclei (%) [10]: 33% | Population Healthy Nuclei (%) [10]: 61% | Population Hoechst High Intensity Objects (%) [10]: 15% | Population Membrane Permeable-Phenotype (%) [10]: 4% | Population Mitotic Cells (%) [10]: 20% | Population Normal (%) [10]: 84% | Population Pyknosed Nuclei (%) [10]: 5% | Population Tubulin-Different-Phenotype (%) [10]: 21% | Total Cell Count [10]: 117 | Population Apoptotic (%) [11]: 60% | Population Fragmented Nuclei (%) [11]: 47% | Population Healthy Nuclei (%) [11]: 40% | Population Hoechst High Intensity Objects (%) [11]: 14% | Population Membrane Permeable-Phenotype (%) [11]: 25% | Population Mitochondria Different-Phenotype (%) [11]: 9% | Population Mitotic Cells (%) [11]: 40% | Population Normal (%) [11]: 85% | Population Pyknosed Nuclei (%) [11]: 11% | Population Tubulin-Different-Phenotype (%) [11]: 37% | Total Cell Count [11]: 155 | Population Apoptotic (%) [12]: 50% | Population Fragmented Nuclei (%) [12]: 52% | Population Hoechst High Intensity Objects (%) [12]: 8% | Population Membrane Permeable-Phenotype (%) [12]: 11% | Population Mitochondria Different-Phenotype (%) [12]: 1% | Population Mitotic Cells (%) [12]: 50% | Population Normal (%) [12]: 91% | Population Pyknosed Nuclei (%) [12]: 6% | Population Tubulin-Different-Phenotype (%) [12]: 58% | Total Cell Count [12]: 162
